# According to ChEMBL document CHEMBL2146367, “Novel fluorescent ceramide derivatives for probing ceramidase substrate specificity” (Bioorg Med Chem, 2012):
# Tests used:
# [1] = substrate: CCCCCCCCCCCCC/C=C/[C@@H](O)[C@H](CO)NC(=O)CCCCCCCCCCCNc1ccc([N+](=O)[O-])c2nonc12; assay: Activity of mouse neutral ceramidase after 30 mins by TLC-based fluorescence imaging
# [2] = substrate: CCCCCCCCCCCCCCCC(=O)N[C@@H](CO)[C@H](O)/C=C/CCCCCCCCCOc1ccc2c(=O)cc3oc4cc(N(CC)CC)ccc4nc-3c2c1; assay: (§1) Activity of human recombinant neutral ceramidase assessed per ng of protein after 60 mins by Lineweaver-Burk plot analysis
# How it was run: (§2)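 Human recombinant nCDase held at 20 ng/mL in 200 mM sodium acetate pH 7.0 with 200 mM NaCl and 0.1% Triton X-100. Substrate varied from 5 to 150 or 5 to 180 µM, DMSO <5%. Incubated 60 min at 37 °C, chloroform/methanol quench, TLC with fluorescence imaging. Kinetic constants from Lineweaver-Burk plots, mean ± SD of triplicate experiments.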
# [3] = substrate: CCCCCCCCCCCCCCCC(=O)N[C@@H](CO)[C@H](O)/C=C/CCCCCCCCCNc1ccc([N+](=O)[O-])c2nonc12; assay: as §1; how it was run: as §2
# [4] = substrate: CCCCCCCCCCCCC/C=C/[C@@H](O)[C@H](CO)NC(=O)CCCCCCCCCCCOc1ccc2c(=O)cc3oc4cc(N(CC)CC)ccc4nc-3c2c1; assay: as §1; how it was run: as §2
# [5] = substrate: CCCCCCCCCCCCC/C=C/[C@@H](O)[C@H](CO)NC(=O)CCCCCCCCCCCNc1ccc([N+](=O)[O-])c2nonc12; assay: as §1; how it was run: as §2
# [6] = substrate: CCCCCCCCCCCCCCCC(=O)N[C@@H](CO)[C@H](O)/C=C/CCCCCCCCCOc1ccc2c(=O)cc3oc4cc(N(CC)CC)ccc4nc-3c2c1; assay: (§3) Activity of human recombinant neutral ceramidase after 60 mins by Lineweaver-Burk plot analysis; how it was run: as §2
# [7] = substrate: CCCCCCCCCCCCCCCC(=O)N[C@@H](CO)[C@H](O)/C=C/CCCCCCCCCNc1ccc([N+](=O)[O-])c2nonc12; assay: as §3; how it was run: as §2
# [8] = substrate: CCCCCCCCCCCCC/C=C/[C@@H](O)[C@H](CO)NC(=O)CCCCCCCCCCCOc1ccc2c(=O)cc3oc4cc(N(CC)CC)ccc4nc-3c2c1; assay: as §3; how it was run: as §2
# [9] = substrate: CCCCCCCCCCCCC/C=C/[C@@H](O)[C@H](CO)NC(=O)CCCCCCCCCCCNc1ccc([N+](=O)[O-])c2nonc12; assay: as §3; how it was run: as §2
# [10] = substrate: CCCCCCCCCCCCCCCC(=O)N[C@@H](CO)[C@H](O)/C=C/CCCCCCCCCOc1ccc2c(=O)cc3oc4cc(N(CC)CC)ccc4nc-3c2c1; assay: (§4) Activity of human recombinant acid ceramidase expressed in baculovirus infected Sf9 cells after 150 mins by Lineweaver-Burk plot analysis
# How it was run: (§5)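 Recombinant human aCDase expressed in insect cells, at a fixed enzyme level, in 200 mM sodium acetate pH 4.5 with 200 mM NaCl and 0.1% Triton X-100. Substrate varied from 5 to 150 µM or 5 to 180 µM, added from DMSO stocks (DMSO <5% v/v), 37 °C for 150 min. Chloroform/methanol extraction, TLC, fluorescence imaging of cleaved and uncleaved spots. KM, Vmax and kcat taken from Lineweaver-Burk plots, mean ± SD of three independent experiments.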
# [11] = substrate: CCCCCCCCCCCCCCCC(=O)N[C@@H](CO)[C@H](O)/C=C/CCCCCCCCCNc1ccc([N+](=O)[O-])c2nonc12; assay: as §4; how it was run: as §5
# [12] = substrate: CCCCCCCCCCCCC/C=C/[C@@H](O)[C@H](CO)NC(=O)CCCCCCCCCCCOc1ccc2c(=O)cc3oc4cc(N(CC)CC)ccc4nc-3c2c1; assay: as §4; how it was run: as §5
# [13] = substrate: CCCCCCCCCCCCC/C=C/[C@@H](O)[C@H](CO)NC(=O)CCCCCCCCCCCNc1ccc([N+](=O)[O-])c2nonc12; assay: as §4; how it was run: as §5
# [14] = substrate: CCCCCCCCCCCCCCCC(=O)N[C@@H](CO)[C@H](O)/C=C/CCCCCCCCCOc1ccc2c(=O)cc3oc4cc(N(CC)CC)ccc4nc-3c2c1; assay: (§6) Activity of human recombinant acid ceramidase expressed in baculovirus infected Sf9 cells assessed per ug of protein after 150 mins by Lineweaver-Burk plot analysis; how it was run: as §5
# [15] = substrate: CCCCCCCCCCCCCCCC(=O)N[C@@H](CO)[C@H](O)/C=C/CCCCCCCCCNc1ccc([N+](=O)[O-])c2nonc12; assay: as §6; how it was run: as §5
# [16] = substrate: CCCCCCCCCCCCC/C=C/[C@@H](O)[C@H](CO)NC(=O)CCCCCCCCCCCOc1ccc2c(=O)cc3oc4cc(N(CC)CC)ccc4nc-3c2c1; assay: as §6; how it was run: as §5
# [17] = substrate: CCCCCCCCCCCCC/C=C/[C@@H](O)[C@H](CO)NC(=O)CCCCCCCCCCCNc1ccc([N+](=O)[O-])c2nonc12; assay: as §6; how it was run: as §5
protein,measurement,setting,value
"Neutral ceramidase (Mus musculus), Q9JHE3 (protein) MAKRTFSTLEAFLIFLLVIMTVITVALLTLLFVTSGTIENHKDSGNHWFSTTLGSTTTQPPPITQTPNFPSFRNFSGYYIGVGRADCTGQVSDINLMGYGKNGQNARGLLTRLFSRAFILADPDGSNRMAFVSVELCMISQRLRLEVLKRLESKYGSLYRRDNVILSAIHTHSGPAGFFQYTLYILASEGFSNRTFQYIVSGIMKSIDIAHTNLKPGKIFINKGNVANVQINRSPSSYLLNPQSERARYSSNTDKEMLVLKLVDLNGEDLGLISWFAIHPVSMNNSNHFVNSDNMGYAAYLFEQEKNKGYLPGQGPFVAGFASSNLGDVSPNILGPHCVNTGESCDNDKSTCPNGGPSMCMASGPGQDMFESTHIIGRIIYQKAKELYASASQEVTGPVLAAHQWVNMTDVSVQLNATHTVKTCKPALGYSFAAGTIDGVSGLNITQGTTEGDPFWDTLRDQLLGKPSEEIVECQKPKPILLHSGELTIPHPWQPDIVDVQIVTVGSLAIAAIPGELTTMSGRRFREAIKKEFALYGMKDMTVVIAGLSNVYTHYITTYEEYQAQRYEAASTIYGPHTLSAYIQLFRDLAKAIATDTVANMSSGPEPPFFKNLIASLIPNIADRAPIGKHFGDVLQPAKPEYRVGEVVEVIFVGANPKNSAENQTHQTFLTVEKYEDSVADWQIMYNDASWETRFYWHKGILGLSNATIYWHIPDTAYPGIYRIRYFGHNRKQELLKPAVILAFEGISSPFEVVTT",Km,[1],22.3 µM
same,Vmax,[1],4.7 pmol/min
"Neutral ceramidase (Homo sapiens), Q9NR71 (protein) MAKRTFSNLETFLIFLLVMMSAITVALLSLLFITSGTIENHKDLGGHFFSTTQSPPATQGSTAAQRSTATQHSTATQSSTATQTSPVPLTPESPLFQNFSGYHIGVGRADCTGQVADINLMGYGKSGQNAQGILTRLYSRAFIMAEPDGSNRTVFVSIDIGMVSQRLRLEVLNRLQSKYGSLYRRDNVILSGTHTHSGPAGYFQYTVFVIASEGFSNQTFQHMVTGILKSIDIAHTNMKPGKIFINKGNVDGVQINRSPYSYLQNPQSERARYSSNTDKEMIVLKMVDLNGDDLGLISWFAIHPVSMNNSNHLVNSDNVGYASYLLEQEKNKGYLPGQGPFVAAFASSNLGDVSPNILGPRCINTGESCDNANSTCPIGGPSMCIAKGPGQDMFDSTQIIGRAMYQRAKELYASASQEVTGPLASAHQWVDMTDVTVWLNSTHASKTCKPALGYSFAAGTIDGVGGLNFTQGKTEGDPFWDTIRDQILGKPSEEIKECHKPKPILLHTGELSKPHPWHPDIVDVQIITLGSLAITAIPGEFTTMSGRRLREAVQAEFASHGMQNMTVVISGLCNVYTHYITTYEEYQAQRYEAASTIYGPHTLSAYIQLFRNLAKAIATDTVANLSRGPEPPFFKQLIVPLIPSIVDRAPKGRTFGDVLQPAKPEYRVGEVAEVIFVGANPKNSVQNQTHQTFLTVEKYEATSTSWQIVCNDASWETRFYWHKGLLGLSNATVEWHIPDTAQPGIYRIRYFGHNRKQDILKPAVILSFEGTSPAFEVVTI",specific activity,[2],0.26 pmol/min/ng
same,specific activity,[3],1.6 pmol/min/ng
same,specific activity,[4],0.5 pmol/min/ng
same,specific activity,[5],3.1 pmol/min/ng
same,Km,[6],36.4 µM
same,Vmax,[6],5.3 pmol/min
same,Km,[7],193 µM
same,Vmax,[7],31.8 pmol/min
same,Km,[8],85.3 µM
same,Vmax,[8],10 pmol/min
same,Km,[9],190 µM
same,Vmax,[9],62.4 pmol/min
"Acid ceramidase (Homo sapiens), Q13510 (protein) MPGRSCVALVLLAAAVSCAVAQHAPPWTEDCRKSTYPPSGPTYRGAVPWYTINLDLPPYKRWHELMLDKAPVLKVIVNSLKNMINTFVPSGKIMQVVDEKLPGLLGNFPGPFEEEMKGIAAVTDIPLGEIISFNIFYELFTICTSIVAEDKKGHLIHGRNMDFGVFLGWNINNDTWVITEQLKPLTVNLDFQRNNKTVFKASSFAGYVGMLTGFKPGLFSLTLNERFSINGGYLGILEWILGKKDVMWIGFLTRTVLENSTSYEEAKNLLTKTKILAPAYFILGGNQSGEGCVITRDRKESLDVYELDAKQGRWYVVQTNYDRWKHPFFLDDRRTPAKMCLNRTSQENISFETMYDVLSTKPVLNKLTVYTTLIDVTKGQFETYLRDCPDPCIGW",Km,[10],81.8 µM
same,Vmax,[10],3.9 pmol/min
same,Km,[11],204 µM
same,Vmax,[11],12.2 pmol/min
same,Km,[12],110 µM
same,Vmax,[12],7.2 pmol/min
same,Km,[13],86.9 µM
same,Vmax,[13],4.4 pmol/min
same,specific activity,[14],0.078 pmol/min/µg
same,specific activity,[15],0.244 pmol/min/µg
same,specific activity,[16],0.143 pmol/min/µg
same,specific activity,[17],0.0882 pmol/min/µg
